Columns and labels:
[1] = biological target: T1, Cystic fibrosis transmembrane conductance regulator (Homo sapiens, UniProt P13569); assay: Percent activation of wild type CFTR dependent efflux was determined by measuring the rate of iodide [125I]- efflux from transfected CHO cells; type: functional, cell-based; set-up: concentration or dose not given beside the values
Outline: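 CHO cells stably expressing wild-type CFTR (MEM, 7% FBS, 100 μM methotrexate), grown in 24-well plates. Loaded 30 min at 37 °C in efflux buffer (NaCl/KCl/MgCl2/glucose/HEPES, pH 7.4) with 1 μM KI and 125I; medium sampled every 1 min up to 11 min, drug after four baseline aliquots, compounds at 250 μM. Peak efflux rate expressed relative to 5 μM forskolin (=100%); mean ± SEM, n experiments.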
Target sequence in this assay (P13569 whole entry, looked up): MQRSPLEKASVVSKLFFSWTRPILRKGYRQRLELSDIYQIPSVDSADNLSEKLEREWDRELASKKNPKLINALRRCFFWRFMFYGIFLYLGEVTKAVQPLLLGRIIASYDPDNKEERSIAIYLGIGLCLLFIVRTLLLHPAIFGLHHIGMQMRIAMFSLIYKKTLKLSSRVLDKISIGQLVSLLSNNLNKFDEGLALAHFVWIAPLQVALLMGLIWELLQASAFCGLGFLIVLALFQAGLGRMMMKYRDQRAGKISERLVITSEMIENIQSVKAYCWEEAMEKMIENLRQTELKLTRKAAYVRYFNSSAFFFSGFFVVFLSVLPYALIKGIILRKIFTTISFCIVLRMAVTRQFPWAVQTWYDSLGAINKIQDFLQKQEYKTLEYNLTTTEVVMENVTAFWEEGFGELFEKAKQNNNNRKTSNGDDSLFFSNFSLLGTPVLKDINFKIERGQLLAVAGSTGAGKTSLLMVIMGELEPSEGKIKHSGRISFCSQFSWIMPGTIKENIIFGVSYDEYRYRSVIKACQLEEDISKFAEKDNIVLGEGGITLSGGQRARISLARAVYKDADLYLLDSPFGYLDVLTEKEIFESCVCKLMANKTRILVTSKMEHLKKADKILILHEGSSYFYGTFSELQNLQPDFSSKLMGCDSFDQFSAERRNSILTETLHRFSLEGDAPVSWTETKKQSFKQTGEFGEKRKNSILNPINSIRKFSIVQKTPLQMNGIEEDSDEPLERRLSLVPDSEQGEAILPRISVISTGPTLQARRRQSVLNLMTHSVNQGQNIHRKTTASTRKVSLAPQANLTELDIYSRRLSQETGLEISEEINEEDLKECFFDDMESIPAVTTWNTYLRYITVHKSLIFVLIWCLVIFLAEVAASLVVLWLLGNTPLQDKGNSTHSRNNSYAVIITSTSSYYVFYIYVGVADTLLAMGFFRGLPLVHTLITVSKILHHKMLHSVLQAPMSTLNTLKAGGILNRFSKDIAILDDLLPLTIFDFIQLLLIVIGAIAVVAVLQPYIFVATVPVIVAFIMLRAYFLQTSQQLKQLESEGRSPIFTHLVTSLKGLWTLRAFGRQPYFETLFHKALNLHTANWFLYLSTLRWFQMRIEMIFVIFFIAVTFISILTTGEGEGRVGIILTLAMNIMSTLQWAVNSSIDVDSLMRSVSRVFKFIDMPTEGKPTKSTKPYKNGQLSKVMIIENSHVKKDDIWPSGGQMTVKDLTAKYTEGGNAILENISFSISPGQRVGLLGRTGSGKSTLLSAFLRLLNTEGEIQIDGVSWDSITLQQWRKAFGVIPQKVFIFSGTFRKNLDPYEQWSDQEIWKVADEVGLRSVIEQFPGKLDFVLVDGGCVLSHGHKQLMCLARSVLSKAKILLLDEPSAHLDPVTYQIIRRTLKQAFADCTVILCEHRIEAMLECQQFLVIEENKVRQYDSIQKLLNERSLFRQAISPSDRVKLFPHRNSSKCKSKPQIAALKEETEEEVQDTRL

[2] = biological target: Cystic fibrosis transmembrane conductance regulator (Homo sapiens, UniProt P13569, G551D); assay: Half-Maximal effective concentration of compound required to stimulate of G551D-CFTR activity in the presence of 10 uM Fsk; type: functional
Cystic fibrosis transmembrane conductance regulator (Homo sapiens, UniProt P13569, G551D), sequence (P13569 whole entry G551D): as the sequence (P13569 whole entry, looked up) above, with G551D counted along it
Outline: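 G551D-CFTR stably expressed in CHO cells. The ¹²⁵I efflux assay was run on a robot: cells were loaded for 30 min at 37 °C in HEPES buffer pH 7.4 containing 1 μM KI and 1 μCi/mL ¹²⁵I, and efflux was sampled each minute for up to 11 min (4 baseline samples). Cells were exposed to 10 μM Fsk, then to increasing compound concentrations. EC50 came from %-of-maximal-effect curves, n = 6, mean ± SEM.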

[3] = biological target: T1, Cystic fibrosis transmembrane conductance regulator; assay: Half-Maximal effective concentration of compound required to stimulate of wild type-CFTR activity in the presence of 1 uM Fsk
Target sequence in this assay (P13569 whole entry): as the sequence (P13569 whole entry, looked up) above

| Structure (SMILES) | Activation [1] [%] | EC50 [2] [µM] | EC50 [3] [µM] |
| --- | --- | --- | --- |
| Nc1cc2cccc[n+]2c2cccc(Cl)c12 | < 5 | – | – |
| Nc1cc2[n+](c3c(Cl)cccc13)CCc1c-2[nH]c2ccccc12 | 46 | – | – |
| Oc1cc2cccc[n+]2c2cccc(Cl)c12 | 20 | > 200 | 146 |
| Cc1c(O)c2cccc(Cl)c2[n+]2ccccc12 | 19 | – | – |
| CC(C)Cc1c(O)c2cccc(Cl)c2[n+]2ccccc12 | 26 | 32 | 26 |
| CCOC(=O)c1c(O)c2ccc(F)cc2[n+]2ccccc12 | 6 | – | – |
| Oc1cc2cccc[n+]2c2cc(F)ccc12 | 16 | – | – |
| C=C[C@@]1(C)CC(=O)[C@]2(O)[C@@]3(C)[C@@H](O)CCC(C)(C)[C@@H]3[C@H](O)[C@H](OC(C)=O)[C@@]2(C)O1 | 100 | – | – |
| Nc1cc2cccc[n+]2c2c(Cl)cccc12 | < 5 | – | – |
| CCCCc1c(O)c2cccc(Cl)c2[n+]2ccccc12 | 45 | 34 | 23.5 |
| Nc1cc2[n+](c3cccc(Cl)c13)CCc1c-2[nH]c2ccccc12 | 30 | – | – |
| Oc1cc2cccc[n+]2c2cc(Cl)ccc12 | < 5 | – | – |
| Oc1c2c3c(ccc[n+]3c3cccc(F)c13)CC2 | < 5 | – | – |
| Oc1cc2cccc[n+]2c2c(F)cccc12 | < 5 | – | – |
| Oc1cc2cccc[n+]2c2cccc(F)c12 | < 5 | – | – |
| Nc1cc2[n+](c3ccc(Cl)cc13)CCc1c-2[nH]c2ccccc12 | 6 | – | – |
| CCCCc1c(O)c2c(Cl)cccc2[n+]2ccccc12 | 33 | 0.75 | 1.7 |
| CCOC(=O)c1c(O)c2c(F)cccc2[n+]2ccccc12 | 8 | – | – |
| Oc1c(-c2ccccc2)c2cccc[n+]2c2c(Cl)cccc12 | 6 | – | – |
| Oc1cc2cccc[n+]2c2c(Cl)cccc12 | 24 | > 200 | 141 |
| CCOC(=O)c1c(O)c2cc(F)ccc2[n+]2ccccc12 | < 5 | – | – |
| Oc1cc2cccc[n+]2c2ccc(F)cc12 | 11 | – | – |
| Oc1cc2cccc[n+]2c2ccc(Cl)cc12 | 18 | – | – |
| CCCc1c(O)c2cccc(Cl)c2[n+]2ccccc12 | 32 | 48 | 54.2 |
| CCCCCc1c(O)c2cccc(Cl)c2[n+]2ccccc12 | 38 | 20 | 21 |
| CCOC(=O)c1c(O)c2cccc(F)c2[n+]2ccccc12 | 37 | 95 | 70.5 |
